The results in this text go back to ChEMBL document CHEMBL1641397, “Camphoratins A-J, potent cytotoxic and anti-inflammatory triterpenoids from the fruiting body of Taiwanofungus camphoratus” (J Nat Prod, 2010).

Assay [1] in a line: Cytotoxicity against human KBVIN cells after 3 days by sulforhodamine B assay. It counts as functional, cell-based. Summed up:
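KB and vincristine-selected KB-VIN grown in RPMI-1640 with 25 mM HEPES and 10% FBS at 37 °C. KB-VIN challenged with 0.5 μg/mL vincristine every two weeks, drug withdrawn at least one day before use. Seeded at 5000 cells/well, compounds at 20 down to 0.16 μM for 3 days. TCA fixation, SRB stain, absorbance at 562 nm. EC50 interpolated, average of at least two independent determinations.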
In general terms: The SRB assay estimates cell density from bound dye.

The subject of assay [2] is KB. Put plainly: Cytotoxicity against human KB cells after 3 days by sulforhodamine B assay. It counts as functional, cell-based.
Assay [3] is described as follows: Antiinflammatory activity in human PMNC cells assessed as inhibition of fMLP-induced NOX-dependent ROS production up to 50 uM. It counts as functional, cell-based.
The subject of assay [4] is BV-2. Nature of the assay: Antiinflammatory activity in mouse BV2 cells assessed as inhibition of LPS-induced iNOS-dependent nitrite production after 24 hrs by Griess method. It counts as functional, cell-based. For orientation: Griess reagent forms a coloured azo dye with nitrite.
Assay [5] relates to BV-2. Put plainly: Antiinflammatory activity in mouse BV2 cells assessed as inhibition of NOX-dependent ROS production up to 50 uM. It counts as functional, cell-based.
In assay [6] the test system is KB. Put plainly: Cytotoxicity against human KB cells at 20 uM after 3 days by sulforhodamine B assay. It counts as functional, cell-based. Summed up: (§1)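 KB or KB-VIN cells (KB-VIN held under intermittent 0.5 μg/mL vincristine, withdrawn at least one day before use). Seeded at 5000 cells/well and exposed to compound at 20 μM for 3 days. Cells fixed with TCA, stained with SRB, absorbance read at 562 nm. Value is % inhibition of growth versus untreated cells.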

Assay [7] in a line: Cytotoxicity against human KBVIN cells at 20 uM after 3 days by sulforhodamine B assay. It counts as functional. The settings on record: 72 h. Summed up: as §1
The mark [8] stands for this setting: Homo sapiens, KBVIN, 72 h, read-out: EC50.
The mark [9] stands for this setting: Homo sapiens, KB, 72 h, read-out: EC50.
Setting [10] is: Homo sapiens, PMNC, read-out: IC50.
Setting [11] is: Mus musculus, BV-2, 24 h, read-out: IC50.
Where [12] appears, read: Mus musculus, BV-2, read-out: IC50.

A word on the EC50: it is the concentration that produces a half-maximal response. Turning to `C=C(CC[C@@H](C)[C@H]1CC[C@H]2C3=C(C(=O)C[C@]12C)[C@@]1(C)CC[C@@H](O)[C@@H](C)[C@@H]1CC3=O)C(C)C(=O)OC` (stereo not given in full) [CAMPHORATIN E], the EC50 in assay [1] (setting [8]) came to 2.7 µM; with KB [2] (setting [9]), 0.45 µM.

A word on the IC50: it is the concentration needed to halve the response being measured. As to `C=C(CC[C@@H](C)[C@H]1CC[C@H]2C3=C(C(=O)C[C@]12C)[C@@]1(C)CC[C@@H](O)[C@@H](C)[C@@H]1C[C@@H]3O)C(C)C(=O)O` (stereo not given in full) [CAMPHORATIN B], the results for the IC50 (in assay [3] (setting [10]); with BV-2 [4] (setting [11]); in the assay on BV-2 [5] (bv-2)) were 32.1 µM, 15.7 µM and “Not Active”, respectively. Also, the EC50 result in assay [1] (kbvin) is “Not Active”.

As to `c1ccc2c(c1)[I+]c1ccccc1-2` [DIPHENYLENEIODONIUM], the half-inhibitory concentration (IC50) in the assay with BV-2 [5] (setting [12]) worked out at 0.4 µM.

As for `C=C(CC[C@@H](C)[C@H]1CC[C@H]2C3=C(C(=O)C[C@]12C)[C@@]1(C)CCC(=O)[C@@H](C)[C@@H]1C[C@@H]3O)C(C)C(=O)OC` (stereo not given in full) [CAMPHORATIN F], the IC50 in assay [3] (setting [10]) was 11.2 µM; in the assay on BV-2 [4] (setting [11]), 2.5 µM; with BV-2 [5] (bv-2), “Not Active”. Also, the concentration for a half-maximal effect (EC50) is 2.9 µM in assay [1] (setting [8]) and 2 µM with KB [2] (setting [9]).

As to `C=C(CC[C@@H](C)[C@H]1CC[C@H]2C3=C(C(=O)[C@H](O)[C@]12C)[C@@]1(C)CC[C@@H](O)[C@@H](C)[C@@H]1CC3=O)C(C)C(=O)O` (stereo not given in full) [ZHANKUIC ACID C], the half-maximal inhibitory concentration (IC50) result in assay [3] (pmnc) was “Not Active”; in the assay on BV-2 [4] (setting [11]), 16.2 µM; in the assay on BV-2 [5] (setting [12]), 40.3 µM. For the same compound, the concentration for a half-maximal effect (EC50) in assay [1] (setting [8]) turned out to be 6.4 µM; with KB [2] (setting [9]) it was 15.5 µM.

Turning to `C=C(CC[C@@H](C)[C@H]1CC[C@H]2C3=C(C(=O)C[C@]12C)[C@@]1(C)CC[C@@H](O)[C@@H](C)[C@@H]1CC3=O)C(C)C(=O)O` (stereo not given in full) [ZHANKUIC ACID B], the IC50 result was “Not Active” in assay [3] (pmnc), 9.6 µM in the assay on BV-2 [4] (setting [11]) and “Not Active” with BV-2 [5] (bv-2). In addition, the EC50 in assay [1] (setting [8]) turned out to be 8.5 µM; in the assay with KB [2] (setting [9]), 7.3 µM.

Consider `C=C(CC[C@@H](C)[C@H]1CC[C@H]2C3=C(C(=O)C[C@]12C)[C@@]1(C)CC[C@@H](O)[C@](C)(O)[C@@H]1CC3=O)C(C)C(=O)O` (stereo not given in full) [CAMPHORATIN C], for which the concentration for a half-maximal effect (EC50) in assay [1] (setting [8]) turned out to be 2.3 µM; in the assay on KB [2] (setting [9]), 0.3 µM.

Consider `C=C(CC[C@@H](C)[C@H]1CC[C@@H]2C3=C(C(=O)C[C@@]21C)[C@@]1(C)CCC(=O)[C@@H](C)[C@@H]1CC3)C(C)C(=O)OC` (stereo not given in full) [CAMPHORATIN J], for which the results for the 50% inhibitory concentration (IC50) (in assay [3] (setting [10]); in the assay with BV-2 [4] (setting [11]); in the assay with BV-2 [5] (bv-2)) were 15.8 µM, 1.6 µM and “Not Active”, respectively. In addition, the 50% effective concentration (EC50) result (in assay [1] (kbvin); in the assay on KB [2] (kb)) was “Not Active” throughout.

For `COc1cc([C@@H]2c3cc4c(cc3[C@@H](O[C@@H]3O[C@@H]5CO[C@@H](C)O[C@H]5[C@H](O)[C@H]3O)[C@H]3COC(=O)[C@H]23)OCO4)cc(OC)c1O` [ETOPOSIDE], the EC50 in assay [1] (setting [8]) is over 36 µM; in the assay on KB [2] (setting [9]), 4.5 µM.

In the case of `C[C@H](/C=C/[C@H](C)[C@H](C)CO)[C@H]1CC[C@H]2C3=CC[C@H]4CC(=O)CC[C@]4(C)[C@H]3CC[C@]12C` [CAMPHORATIN I], the IC50 is 17.5 µM in assay [3] (setting [10]), 12.7 µM in the assay with BV-2 [4] (setting [11]) and “Not Active” with BV-2 [5] (bv-2). Moreover, the half-maximal effective concentration (EC50) entry (in assay [1] (kbvin); in the assay with KB [2] (kb)) was “Not Active” each time.

In the case of `C=C(CC[C@@H](C)[C@H]1CC[C@H]2C3=C(C[C@H](O)[C@]12C)[C@@]1(C)CC[C@@H](O)[C@@H](C)[C@@H]1CC3=O)C(C)C(=O)OC` (stereo not given in full) [METHYL ANTCINATE H], the results for the concentration for half-maximal inhibition (IC50) (in assay [3] (setting [10]); with BV-2 [4] (setting [11]); with BV-2 [5] (setting [12])) were 18.1 µM, 2.5 µM and 16 µM, respectively. Also, the half-maximal effective concentration (EC50) result (in assay [1] (kbvin); with KB [2] (kb)) was “Not Active” throughout.

On to `C=C(CC[C@@H](C)[C@H]1CC[C@H]2C3=C(C(=O)C[C@]12C)[C@@]1(C)CC[C@@H](O)[C@](C)(O)[C@@H]1C[C@@H]3O)C(C)C(=O)O` (stereo not given in full) [ANTCIN K], for which the IC50 was 47.2 µM in assay [3] (setting [10]), “Not Active” in the assay on BV-2 [4] (bv-2) and “Not Active” with BV-2 [5] (bv-2). Also, the 50% effective concentration (EC50) entry (in assay [1] (kbvin); in the assay with KB [2] (kb)) was “Not Active” each time.

In the case of `C=C(CC[C@@H](C)[C@H]1CC[C@H]2C3=C(C(=O)C[C@]12C)[C@@]1(C)CCC(=O)[C@@H](C)[C@@H]1CC3)C(C)C` [CAMPHORATIN H], the concentration for a half-maximal effect (EC50) result (in assay [1] (kbvin); with KB [2] (kb)) was “Not Active” each time.

As usually defined, the inhibition is the share of the control response that was lost under treatment. A higher inhibition goes with strong suppression. With `C=C(CC[C@@H](C)[C@H]1CC[C@H]2C3=C(C(=O)C[C@]12C)[C@@]1(C)CCC(=O)[C@@H](C)[C@@H]1CC3=O)C(C)C(=O)OC` (stereo not given in full) [ZHANKUIC ACID A METHYL ESTER], the inhibition at 20 µM turned out to be 21% with KB [6] (Homo sapiens, KB, 72 h) and 25% in assay [7]. Moreover, the IC50 is 8.4 µM in assay [3] (setting [10]), 0.6 µM in the assay on BV-2 [4] (setting [11]) and “Not Active” with BV-2 [5] (bv-2). In addition, the EC50 (in assay [1] (setting [8]); with KB [2] (setting [9])) was over 20 µM each time.

Turning to `C=C(CC[C@@H](C)[C@H]1CC[C@H]2C3=C(C(=O)C[C@]12C)[C@@]1(C)CCC(=O)[C@@H](C)[C@@H]1C[C@H]3O)C(C)C(=O)O` (stereo not given in full) [CAMPHORATIN G], the EC50 was found to be 17.5 µM in assay [1] (setting [8]) and 15 µM in the assay on KB [2] (setting [9]).

For the compound `C=C(CC[C@@H](C)[C@H]1CC[C@H]2C3=C(C(=O)C[C@]12C)[C@@]1(C)CCC(=O)[C@@H](C)[C@@H]1CC3=O)C(C)C(=O)O` (stereo not given in full) [ZHANKUIC ACID A], the half-maximal inhibitory concentration (IC50) in assay [3] (setting [10]) is 22.1 µM; in the assay on BV-2 [4] (setting [11]), 3.6 µM; in the assay with BV-2 [5] (bv-2), “Not Active”. Further, the results for the EC50 (in assay [1] (setting [8]); in the assay with KB [2] (setting [9])) were 6.2 µM and 3 µM, respectively.

As for `C=C(CC[C@@H](C)[C@H]1CC[C@H]2C3=C(C(=O)[C@H](O)[C@]12C)[C@@]1(C)CC[C@@H](O)[C@@H](C)[C@@H]1C[C@@H]3O)C(C)C(=O)O` (stereo not given in full) [CAMPHORATIN A], the EC50 entry (in the assay with KB [6] (kb); in assay [1] (kbvin)) was “Not Active” throughout.

For the compound `C=C(CC[C@@H](C)[C@H]1CC[C@H]2C3=C(C(=O)C[C@]12C)[C@@]1(C)CCC(=O)[C@@H](C)[C@@H]1CC3)C(C)C(=O)O` (stereo not given in full) [ANTCIN A], the values for the concentration for half-maximal inhibition (IC50) (in assay [3] (setting [10]); in the assay with BV-2 [4] (setting [11]); in the assay on BV-2 [5] (setting [12])) were 29.2 µM, 4.1 µM and 45.9 µM, respectively. The EC50 was 10 µM in assay [1] (setting [8]) and 4.9 µM in the assay on KB [2] (setting [9]).

With `CC(C)[C@@H](C)/C=C/[C@@H](C)[C@H]1CC[C@H]2C3=CC=C4C[C@@H](O)CC[C@]4(C)[C@H]3CC[C@]12C` [ERGOSTEROL], the IC50 is 27.9 µM in assay [3] (setting [10]), 30.6 µM in the assay on BV-2 [4] (setting [11]) and “Not Active” with BV-2 [5] (bv-2).

For `CC(C)[C@@H](C)/C=C/[C@@H](C)[C@H]1CC[C@@H]2[C@]1(C)CC[C@H]1[C@]23C=C[C@]2(C[C@@H](O)CC[C@]12C)OO3` [ERGOSTEROL PEROXIDE], the IC50 is 20.3 µM in assay [3] (setting [10]), 6.3 µM with BV-2 [4] (setting [11]) and “Not Active” in the assay with BV-2 [5] (bv-2).

With `C=C(CC[C@@H](C)[C@H]1CC[C@H]2C3=C(C(=O)C[C@]12C)[C@@]1(C)CCC(=O)[C@@H](C)[C@@H]1C[C@@H]3O)C(C)C(=O)O` (stereo not given in full) [CAMPHORATIN D], the half-inhibitory concentration (IC50) is 22.6 µM in assay [3] (setting [10]), 4.2 µM in the assay on BV-2 [4] (setting [11]) and “Not Active” in the assay on BV-2 [5] (bv-2). Besides, the EC50 result (in assay [1] (kbvin); in the assay on KB [2] (kb)) was “Not Active” in each case.
